Here are results for four molecules from publication PMC2647857 (Journal of the American Chemical Society, 2009).

A short description of series [1]: Spectroelectrochemical midpoint potential of the NO complex. The format is physicochemical, Rhodnius prolixus. The settings on record: NO bound. A digest of the protocol:
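Spectroelectrochemistry of ~0.05 mM E. coli-expressed protein in 0.1 M sodium phosphate or acetate at pH 5.5, 6.5 and 7.5, 27 ± 1 °C. SNAP supplied NO at a level fully complexing both oxidation states. Ag/AgCl reference ([…] mV vs SHE). Absorbance versus applied potential fit to Nernst equation; pH dependence and mutant−standard differences derived.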

The nature of series [2]: NO binding constant to Fe. The settings on record: pH 7.5. On the set-up: species or system Rhodnius prolixus.
The conditions of series [3]: ligand-free, cited from earlier work.
For series [4] the following is noted: NO bound, cited from earlier work.
The conditions of series [5]: read-out: Kd for NO dissociation, Fe(III), cited from earlier work.
Series [6] in a line: Spectroelectrochemical midpoint potential, ligand-free. To be noted: ligand-free. Type of series: physicochemical, Rhodnius prolixus.
A short description of series [7]: Imidazole binding constant to Fe. On the set-up: species or system Rhodnius prolixus. To be noted: pH 5.5.

Numbering of substitutions follows the chain as printed. In names and notes the source's numbering stands. Read-outs that look alike come from different tables or passages of the source.

B1: NP1: recombinant wild-type nitrophorin 1 of Rhodnius prolixus, NO-carrying heme protein, with M0 present (protein, UniProt Q26239 24-207, looked up)
Nitrophorin-1: KCTKNALAQTGFNKDKYFNGDVWYVTDYLDLEPDDVPKRYCAALAAGTASGKLKEALYHYDPKTQDTFYDVSELQEESPGKYTANFKKVEKNGNVKVDVTSGNYYTFTVMYADDSSALIHTCLHKGNKDLGDLYAVLNRNKDTNAGDKVKGAVTAASLKFSDFISTKDNKCEYDNVSLKSLLTK
modifications: N-terminal Met0 retained
As for B1, the “Em,NO” value is 118±3 mV vs. SHE in series [1] (pH 6.5, 27 °C); 154±5 mV vs. SHE in series [4] (pH 5.5, 27 °C ref 15); 127±4 mV vs. SHE in series [4] (pH 7.5, 27 °C ref 15). For the same molecule, in series [2] (listed as M0-containing NP1), the “NO formation constant Kf, Fe(III) form” value was determined as 1e+06 M⁻¹. Moreover, the Kd in series [2] (read-out: NO dissociation constant Kd, Fe(III) form) was found to be 1 µM. The Em in series [3] (pH 5.5, 27 °C ref 15) was −274±2 mV vs. SHE; in series [3] (pH 7.5, 27 °C ref 15), −303±4 mV vs. SHE.

B2: NP4: recombinant wild-type nitrophorin 4 of Rhodnius prolixus, native A1 as first residue (protein, UniProt Q94734 22-205, looked up)
Nitrophorin-4: ACTKNAIAQTGFNKDKYFNGDVWYVTDYLDLEPDDVPKRYCAALAAGTASGKLKEALYHYDPKTQDTFYDVSELQVESLGKYTANFKKVDKNGNVKVAVTAGNYYTFTVMYADDSSALIHTCLHKGNKDLGDLYAVLNRNKDAAAGDKVKSAVSAATLEFSKFISTKENNCAYDNDSLKSLLTK
As for B2, the “Em,NO” value in series [1] (pH 6.5, 27 °C) is on record as 44±2 mV vs. SHE; in series [1] (pH 7.5, 27 °C) it was 59±2 mV vs. SHE; in series [4] (pH 5.5, 27 °C ref 15), 94±5 mV vs. SHE. In addition, the Em in series [3] (pH 5.5, 27 °C ref 15) was −259±2 mV vs. SHE; in series [3] (pH 7.5, 27 °C ref 15) it was −278±4 mV vs. SHE. Moreover, the Kd in series [5] (pH 5.5 ref 19) is 0.05 µM; in series [5] (pH 7.5 ref 19), 0.12 µM.

B3: NP4-E55Q: site-directed mutant of NP4, buried E55 replaced by Gln (protein, UniProt Q94734 22-205, looked up, variant E55Q)
Nitrophorin-4: B2 Nitrophorin-4 with E55Q
For B3, the “ΔEm = Em(mutant)−Em(standard)” value in series [6] (pH 5.5) worked out at 68±3 mV; in series [6] (pH 7.5) it was 82±4 mV. The Em in series [6] (pH 5.5, 27 °C) is on record as −191±3 mV vs. SHE; in series [6] (pH 7.5, 27 °C), −196±2 mV vs. SHE. For the same molecule, the “ΔpHΔ(Em,NO) = ΔEm,NO(pH7.5) − ΔEm,NO(pH5.5)” value in series [1] came out at 73±6 mV. Besides, the “ΔEm,NO = Em(mutant)−Em(standard)” value is −6±5 mV in series [1] (pH 5.5), 23±3 mV in series [1] (pH 6.5) and 67±2 mV in series [1] (pH 7.5). In addition, the “Em,NO” value was 88±1 mV vs. SHE in series [1] (pH 5.5, 27 °C); 67±2 mV vs. SHE in series [1] (pH 6.5, 27 °C); 126±2 mV vs. SHE in series [1] (pH 7.5, 27 °C). For the same molecule, the “increase of imidazole binding constant compared to wild-type” value in series [7] was found to be 1 log unit.

B4: NP4-D30A: site-directed mutant of NP4, D30 replaced by Ala (protein, UniProt Q94734 22-205, looked up, variant D30A)
Nitrophorin-4: B2 Nitrophorin-4 with D30A
Regarding B4, the “ΔEm = Em(mutant)−Em(standard)” value is given as 46±2 mV in series [6] (pH 5.5) and 62±4 mV in series [6] (pH 7.5). Further, the Em in series [6] (pH 5.5, 27 °C) is on record as −213±1 mV vs. SHE; in series [6] (pH 7.5, 27 °C) it was −216±2 mV vs. SHE. For the same molecule, the “ΔpHΔ(Em,NO) = ΔEm,NO(pH7.5) − ΔEm,NO(pH5.5)” value in series [1] is on record as 53±6 mV. Also, the entries for the “ΔEm,NO = Em(mutant)−Em(standard)” value in series [1] (pH 5.5), in series [1] (pH 6.5) and in series [1] (pH 7.5) were 87±5 mV, 119±5 mV and 139±2 mV, respectively. In addition, the “Em,NO” value in series [1] (pH 5.5, 27 °C) is given as 181±2 mV vs. SHE; in series [1] (pH 6.5, 27 °C), 163±4 mV vs. SHE.
